Active and inactive are the calls of the source. The rule behind the calls is not given here.
What was measured:
RWPE-1 = test: Cytotoxicity against human RWPE1 cells assessed as cell growth inhibition after 24 hrs by MTT assay; assay type: cell-based; settings: RWPE-1, 24 h
Method in brief: (§1)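 Cells seeded 24 h in RPMI 1640 + 10% FBS. RWPE-1 was kept in K-SFM with bovine pituitary extract and EGF. Cells then exposed to compounds for 24 h at 37 °C, 5% CO2, with DMSO vehicle and docetaxel as positive control. MTT added for 4 h, absorbance read at 570 nm. Triplicate runs, IC50 reported as mean of three experiments.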

K562 = test: Cytotoxicity against human K562 cells assessed as cell growth inhibition after 24 hrs by MTT assay; assay type: functional, cell-based; settings: K562, 24 h; method in brief: as §1
MCF7 = test: Cytotoxicity against human MCF7 cells assessed as cell growth inhibition after 24 hrs by MTT assay; assay type: functional, cell-based; settings: MCF7, 24 h; method in brief: as §1
HeLa = test: Cytotoxicity against human HeLa cells assessed as cell growth inhibition after 24 hrs by MTT assay; assay type: functional, cell-based; method in brief: as §1
DU-145 = test: Cytotoxicity against human DU145 cells assessed as cell growth inhibition after 24 hrs by MTT assay; assay type: functional, cell-based; settings: DU-145, 24 h; method in brief: as §1
MDA-MB-231 = test: Cytotoxicity against human MDA-MB-231 cells assessed as cell growth inhibition after 24 hrs by MTT assay; assay type: functional, cell-based; settings: MDA-MB-231, 24 h; method in brief: as §1
PC-3 [1] = test: Induction of morphological changes in human PC3 cells assessed as formation of massive cytoplasmic vacuoles at 1 uM after 12 hrs by confocal microscopic analysis; assay type: functional, cell-based
PC-3 [2] = test: Cytotoxicity against human PC3 cells assessed as cell growth inhibition after 24 hrs by MTT assay; assay type: functional, cell-based; settings: PC-3, 24 h; method in brief: as §1
PC-3 [3] = test: Induction of autophagy in human PC3 cells transfected with mRFP-GFP-LC3 assessed as LC3 granulation of LC3 at 0.5 uM after 8 hrs by fluorescence microscopic analysis; assay type: functional, cell-based
Method in brief: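 PC3 cells transfected with an mRFP-GFP-LC3 reporter plasmid, then treated 8 h with 1 μM test agent or 0.5 μM rapamycin (autophagy inducer). Imaged by confocal fluorescence microscopy: yellow puncta (overlapping red/green) scored as autophagosomes, red-only puncta as autolysosomes, since GFP is quenched in acidic lysosomes.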

PC-3M [4] = test: Antitumor activity against human PC3M-lluc-C6 cells xenografted in athymic Balb/c mouse assessed as decrease in tumor burden by measuring photon intensity at 15 mg/kg, ip measured on day 18 by bioluminescence method (reference value: 2.332 x 10^10 photons/s/cm2); assay type: functional
PC-3M [5] = test: Antitumor activity against human PC3M-lluc-C6 cells xenografted in athymic Balb/c mouse assessed as tumor growth inhibition at 15 mg/kg, ip administered every 2 days measured on day 18; assay type: functional; settings: read-out: TGI
[6] = Toxicity in athymic Balb/c mouse assessed as body weight loss at 15 mg/kg, ip administered every 2 days for 18 days; assay type: organism-based; settings: in vivo
Method in brief: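 Male athymic BALB/c-nu mice bearing subcutaneous PC3M-luc-C6 xenografts, n = 5 per group. Dosing was 15 mg/kg i.p. every 2 days for 18 days versus placebo and docetaxel 15 mg/kg groups. Body weight was recorded over the treatment period.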

PC-3M [7] = test: Antitumor activity against human PC3M-lluc-C6 cells xenografted in athymic Balb/c mouse assessed as decrease in tumor burden by measuring photon intensity at 15 mg/kg, ip measured on day 9 by bioluminescence method (reference value: 6.501 x 10^9 photons/s/cm2); assay type: functional

| SMILES | IC50 (RWPE-1) | IC50 (K562) | IC50 (MCF7) | IC50 (HeLa) | IC50 (DU-145) | IC50 (MDA-MB-231) | Activity (PC-3 [1]) | IC50 (PC-3 [2]) | Activity (PC-3 [3]) | Activity (PC-3M [4]) | inhibition in vivo at 15 mg/kg (PC-3M [5]) | Activity [6] | Activity (PC-3M [7]) |
| --- | --- | --- | --- | --- | --- | --- | --- | --- | --- | --- | --- | --- | --- |
| Cc1cc(C)cc(COc2cc3c(cc2OCc2cc(C)cc(C)c2)[C@@H]2C[C@](C)(O)C[C@@H](C)N2CC3)c1 | 4770 nM | 1460 nM | 500 nM | 1250 nM | 1950 nM | 2350 nM | Active | 890 nM | – | – | – | – | – |
| C[C@@H]1C[C@H](O)C[C@H]2c3cc(OCc4cc(C(F)(F)F)cc(C(F)(F)F)c4)c(OCc4cc(C(F)(F)F)cc(C(F)(F)F)c4)cc3CCN12 | 2320 nM | 1150 nM | 1870 nM | 2840 nM | 1870 nM | 560 nM | Active | 680 nM | – | – | – | – | – |
| Cc1cc(C)cc(COc2cc3c(cc2OCc2cc(C)cc(C)c2)[C@@H]2C[C@@H](O)C[C@@H](C)N2CC3)c1 (racemic) | 1350 nM | 2350 nM | 650 nM | 3240 nM | 1510 nM | 1330 nM | Active | 720 nM | – | – | – | – | – |
| C[C@@H]1C[C@@H](O)C[C@H]2c3cc(OCc4cc(C(F)(F)F)cc(C(F)(F)F)c4)c(OCc4cc(C(F)(F)F)cc(C(F)(F)F)c4)cc3CCN12 | 1150 nM | 1350 nM | 520 nM | 2010 nM | 1740 nM | 510 nM | Active | 450 nM | – | – | – | – | – |
| CO[C@H]1C[C@@H]2CC[C@@H](C)[C@@](O)(O2)C(=O)C(=O)N2CCCC[C@H]2C(=O)O[C@H]([C@H](C)C[C@@H]2CC[C@@H](O)[C@H](OC)C2)CC(=O)[C@H](C)/C=C(\C)[C@@H](O)[C@@H](OC)C(=O)[C@H](C)C[C@H](C)/C=C/C=C/C=C/1C | – | – | – | – | – | – | – | – | Active | – | – | – | – |
| COc1ccc([C@@H]2C[C@@H](O)C[C@H]3c4cc(OCc5cc(C)cc(C)c5)c(OCc5cc(C)cc(C)c5)cc4CCN23)cc1OC | 3040 nM | 3950 nM | 1320 nM | 3050 nM | 4530 nM | 970 nM | Active | 1150 nM | – | – | – | – | – |
| C[C@@H]1C[C@@](C)(O)C[C@H]2c3cc(OCc4cc(C(F)(F)F)cc(C(F)(F)F)c4)c(OCc4cc(C(F)(F)F)cc(C(F)(F)F)c4)cc3CCN12 | 2570 nM | 1840 nM | 810 nM | 1210 nM | 2240 nM | 530 nM | Active | 610 nM | – | – | – | – | – |
| C[C@@H]1C[C@@](C)(O)C[C@H]2c3cc(OCc4cccc(F)c4)c(OCc4cccc(F)c4)cc3CCN12 | 1860 nM | 1010 nM | 470 nM | 960 nM | 2140 nM | 590 nM | Active | 410 nM | – | – | – | – | – |
| C[C@@H]1C[C@@H](O)C[C@H]2c3cc(OCc4cccc(F)c4)c(OCc4cccc(F)c4)cc3CCN12 | 1490 nM | 1420 nM | 490 nM | 1730 nM | 3850 nM | 580 nM | Active | 820 nM | – | – | – | – | – |
| CC(=O)O[C@@]12CO[C@@H]1C[C@H](O)[C@@]1(C)C(=O)[C@H](O)C3=C(C)[C@@H](OC(=O)[C@H](O)[C@@H](NC(=O)OC(C)(C)C)c4ccccc4)C[C@@](O)([C@@H](OC(=O)c4ccccc4)[C@H]21)C3(C)C [DOCETAXEL ANHYDROUS] | 1730 nM | 39 nM | 22 nM | 61 nM | 26 nM | 32 nM | inactive | 13 nM | – | 1.92 ×10⁹ /s/cm2 | 92% | 13.3 g | 3.513 ×10⁹ /s/cm2 |
| C[C@@H]1C[C@@H](O)C[C@H]2c3cc(OCc4ccc(Br)cc4)c(OCc4ccc(Br)cc4)cc3CCN12 | – | 1220 nM | 1290 nM | 1160 nM | 2580 nM | 880 nM | Active | 1240 nM | – | – | – | – | – |
| COc1ccc([C@@H]2C[C@H](O)C[C@H]3c4cc(OCc5cc(C)cc(C)c5)c(OCc5cc(C)cc(C)c5)cc4CCN23)cc1OC | > 20000 nM | > 20000 nM | > 20000 nM | > 20000 nM | > 20000 nM | > 20000 nM | – | > 20000 nM | – | – | – | – | – |
| O=C1C[C@@H](c2ccccc2)N2CCc3ccc(OCc4ccccc4)cc3[C@@H]2C1 (relative stereo) | > 20000 nM | > 20000 nM | > 20000 nM | > 20000 nM | > 20000 nM | > 20000 nM | – | > 20000 nM | – | – | – | – | – |

From ChEMBL document CHEMBL4425094, “Novel Benzo[a]quinolizidine Analogs Induce Cancer Cell Death through Paraptosis and Apoptosis” (J Med Chem, 2016)
